{"source": "paper PMC11564280", "about": "(Clinical Drug Investigation, 2024)", "key": {"[1]": {"assay": "Pharmacokinetics, Japanese and Chinese participants together or compared", "type": "in vivo, human", "in_short": "(§1)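 Healthy males aged 18–50 y, randomized 3:1 to active or placebo (single-blind). Oral suspension given once daily each morning after a ≥10 h fast for 10 days: Japanese cohorts 2.5, 5 or 10 mg, Chinese cohort 5 mg. K2EDTA blood drawn pre-dose and 0.25–12 h post-dose on days 1 and 10, plus 24–336 h. Urine pooled 0–3, 3–6, 6–9, 9–12 and 12–24 h on day 10. Plasma spun 1500g, 4 °C, 10 min; samples stored at −50 to −90 °C.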"}, "[2]": {"assay": "Safety and tolerability, Japanese and Chinese participants together", "type": "in vivo, human", "in_short": "(§2)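 Safety assessed at every visit in all randomized participants given ≥1 dose of drug or placebo (oral suspension once daily for 10 days, 3:1 randomization). Covered AE and SAE incidence and severity, vital signs, ECGs, laboratory tests and skin rash. Participants resided on site from day −1 to day 12, with visits on days 14, 16, 20 and 24. Rash graded by CTCAE; relatedness judged by the investigator.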"}, "[3]": {"details": "human plasma; cited from earlier work"}, "[4]": {"assay": "Stability of frozen plasma and urine pharmacokinetic samples", "parameters": "species or system human", "details": "stored frozen at − 50 to − 90 °C"}, "[5]": {"details": "cited from earlier work; for mean CL/F on the last study day: mainly white and Black/African American participants"}, "[6]": {"type": "in vivo, human", "in_short": "as §1"}, "[7]": {"type": "in vivo, human", "details": "for Ae(0–last), cumulative amount excreted in urine / fe(0–last), fraction of dose excreted unchanged in urine: day 10; for Vd/F / half-life / CL renal: human, po; for Vd/F / half-life: plasma; for Ae(0–last), cumulative amount excreted in urine / fe(0–last), fraction of dose excreted unchanged in urine / CL renal: urine", "in_short": "as §1"}, "[8]": {"details": "SAD study 5–405 mg; cited from earlier work"}, "[9]": {"assay": "Safety and tolerability in healthy Japanese volunteers", "type": "in vivo, human", "details": "for Any AE / Any AE leading to discontinuation / Any SAE / Any possibly related AE / Death / Maculopapular rash: Japanese", "in_short": "as §2"}, "[10]": {"assay": "Safety and tolerability in healthy Chinese volunteers", "type": "in vivo, human", "details": "5 mg once daily for 10 days, n = 6", "in_short": "as §2"}, "[11]": {"details": "Chinese, 5 mg oral once daily, day 10, n = 5, urine"}, "[12]": {"details": "Japanese, 2.5 mg oral once daily, n = 6"}, "[13]": {"details": "Japanese, 5 mg oral once daily, n = 5"}, "[14]": {"details": "Japanese, 10 mg oral once daily, n = 3"}, "[15]": {"details": "2.5 mg once daily for 10 days, n = 6"}, "[16]": {"details": "5 mg once daily for 10 days, n = 6"}, "[17]": {"details": "10 mg once daily for 10 days, n = 6"}, "[18]": {"details": "total mitiperstat 2.5, 5 or 10 mg, n = 18"}}, "note": "“Also recorded” adds a separate entry of the source. Read-outs that look alike come from different tables or passages of the source."}
{"smiles": "C[C@@H](N)c1cc(Cl)ccc1Cn1c(=S)[nH]c(=O)c2[nH]ccc21", "note": "[Mitiperstat]", "values": [{"measurement": "mean CL/F on the last study day", "setting": "[1]; Japanese and Chinese cohorts receiving 5 mg", "value": 25.3, "unit": "L/h"}, {"measurement": "time to steady state", "setting": "[1]; Japanese and Chinese, once-daily oral dosing", "value": "≤ 10", "unit": "days"}, {"measurement": "time to steady state by visual interpretation", "setting": "[1]; Japanese and Chinese, trough concentrations", "value": "approximately 7 days"}, {"measurement": "renal clearance as share of apparent total clearance", "setting": "[1]; both Japanese and Chinese participants", "value": "approximately 50%"}, {"measurement": "median time to Cmax", "setting": "[1]; day 10, Japanese and Chinese, range of group medians", "value": "1.02 to 2.00", "unit": "h"}, {"measurement": "half-life", "setting": "[1]; human, plasma, po", "value": "50.2 to 57.8", "unit": "h"}, {"measurement": "laboratory results, vital signs or electrocardiograms", "setting": "[2]; Japanese and Chinese, 2.5–10 mg once daily for 10 days", "value": "No clinically significant trends or shifts from baseline"}, {"measurement": "time to resolution of rash", "setting": "[2]; all cases of rash", "value": "≤ 1", "unit": "month"}, {"measurement": "day of rash occurrence", "setting": "[2]; the other four participants who experienced rash", "value": 9, "unit": "days"}, {"measurement": "adverse events of rash of moderate intensity (maculopapular rash, CTCAE grade 2)", "setting": "[2]; three Japanese 10 mg, one Chinese 5 mg", "value": "Four"}, {"measurement": "share of drug-related exposure in plasma", "setting": "[3]", "value": "approximately 7%"}, {"measurement": "known stability period of study samples", "setting": "[4]; plasma", "value": 438, "unit": "days"}, {"measurement": "known stability period of study samples", "setting": "[4]; urine", "value": 439, "unit": "days"}, {"measurement": "dose proportionality of AUC and Cmax", "setting": "[5]; MAD study 5–45 mg, last day of dosing", "value": "approximately proportional to dose"}, {"measurement": "time to Cmax", "setting": "[5]; healthy participants", "value": "approximately 1 h"}, {"measurement": "mean CL/F on the last study day", "setting": "[5]; 5 mg", "value": 22.8, "unit": "L/h"}, {"measurement": "mean CL/F on the last study day", "setting": "[5]; 10 mg", "value": 20.6, "unit": "L/h"}, {"measurement": "Ae(0–last), cumulative amount excreted in urine", "setting": "[6]; [11]", "value": "2.48 (0.53) mg"}, {"measurement": "fe(0–last), fraction of dose excreted unchanged in urine", "setting": "[6]; [11]", "value": "49.59 (10.62) %"}, {"measurement": "Vd/F", "setting": "[6]; human, plasma, po, 5 mg", "value": 1960, "unit": "L"}, {"measurement": "half-life", "setting": "[6]; human, plasma, po, 5 mg", "value": 55.4, "unit": "h"}, {"measurement": "CL renal", "setting": "[6]; human, urine, po, 5 mg", "value": 200, "unit": "mL/min"}, {"measurement": "Ae(0–last), cumulative amount excreted in urine", "setting": "[7]; [12]", "value": "1.20 (0.29) mg"}, {"measurement": "fe(0–last), fraction of dose excreted unchanged in urine", "setting": "[7]; [12]", "value": "47.94 (11.55) %"}, {"measurement": "Ae(0–last), cumulative amount excreted in urine", "setting": "[7]; [13]", "value": "2.56 (0.72) mg"}, {"measurement": "fe(0–last), fraction of dose excreted unchanged in urine", "setting": "[7]; [13]", "value": "51.14 (14.31) %"}, {"measurement": "Ae(0–last), cumulative amount excreted in urine", "setting": "[7]; [14]", "value": "6.29 (1.77) mg"}, {"measurement": "fe(0–last), fraction of dose excreted unchanged in urine", "setting": "[7]; [14]", "value": "62.94 (17.71) %"}, {"measurement": "dose proportionality of exposure (AUC, Ctrough and Cmax)", "setting": "[7]; Japanese, 2.5–10 mg range", "value": "dose proportional; also recorded: increased proportionally with dose"}, {"measurement": "Vd/F", "setting": "[7]; 2.5 mg", "value": 2300, "unit": "L"}, {"measurement": "half-life", "setting": "[7]; 2.5 mg", "value": 50.2, "unit": "h"}, {"measurement": "Vd/F", "setting": "[7]; 5 mg", "value": 2170, "unit": "L"}, {"measurement": "half-life", "setting": "[7]; 5 mg", "value": 57.8, "unit": "h"}, {"measurement": "Vd/F", "setting": "[7]; 10 mg", "value": 2250, "unit": "L"}, {"measurement": "half-life", "setting": "[7]; 10 mg", "value": 56.4, "unit": "h"}, {"measurement": "CL renal", "setting": "[7]; 2.5 mg", "value": 248, "unit": "mL/min"}, {"measurement": "CL renal", "setting": "[7]; 5 mg", "value": 215, "unit": "mL/min"}, {"measurement": "CL renal", "setting": "[7]; 10 mg", "value": 282, "unit": "mL/min"}, {"measurement": "dose proportionality of exposure (average AUC)", "setting": "[8]", "value": "increased proportionally with mitiperstat dose"}, {"measurement": "Any AE", "setting": "[9]; [15]", "value": "1 (16.7) n (%)"}, {"measurement": "Any AE leading to discontinuation", "setting": "[9]; [15]", "value": "0 (0.0) n (%)"}, {"measurement": "Any SAE", "setting": "[9]; [15]", "value": "0 (0.0) n (%)"}, {"measurement": "Any possibly related AE", "setting": "[9]; [15]", "value": "0 (0.0) n (%)"}, {"measurement": "Death", "setting": "[9]; [15]", "value": "0 (0.0) n (%)"}, {"measurement": "Maculopapular rash", "setting": "[9]; [15]", "value": "0 (0.0) n (%)"}, {"measurement": "Any AE", "setting": "[9]; [16]", "value": "2 (33.3) n (%)"}, {"measurement": "Any AE leading to discontinuation", "setting": "[9]; [16]", "value": "1 (16.7) n (%)"}, {"measurement": "Any SAE", "setting": "[9]; [16]", "value": "0 (0.0) n (%)"}, {"measurement": "Any possibly related AE", "setting": "[9]; [16]", "value": "1 (16.7) n (%)"}, {"measurement": "Death", "setting": "[9]; [16]", "value": "0 (0.0) n (%)"}, {"measurement": "Maculopapular rash", "setting": "[9]; [16]", "value": "1 (16.7) n (%)"}, {"measurement": "Any AE", "setting": "[9]; [17]", "value": "4 (66.7) n (%)"}, {"measurement": "Any AE leading to discontinuation", "setting": "[9]; [17]", "value": "3 (50.0) n (%)"}, {"measurement": "Any SAE", "setting": "[9]; [17]", "value": "0 (0.0) n (%)"}, {"measurement": "Any possibly related AE", "setting": "[9]; [17]", "value": "3 (50.0) n (%)"}, {"measurement": "Death", "setting": "[9]; [17]", "value": "0 (0.0) n (%)"}, {"measurement": "Maculopapular rash", "setting": "[9]; [17]", "value": "3 (50.0) n (%)"}, {"measurement": "Any AE", "setting": "[9]; [18]", "value": "7 (38.9) n (%)"}, {"measurement": "Any AE leading to discontinuation", "setting": "[9]; [18]", "value": "4 (22.2) n (%)"}, {"measurement": "Any SAE", "setting": "[9]; [18]", "value": "0 (0.0) n (%)"}, {"measurement": "Any possibly related AE", "setting": "[9]; [18]", "value": "4 (22.2) n (%)"}, {"measurement": "Death", "setting": "[9]; [18]", "value": "0 (0.0) n (%)"}, {"measurement": "Maculopapular rash", "setting": "[9]; [18]", "value": "4 (22.2) n (%)"}, {"measurement": "day of rash occurrence", "setting": "[9]; Participant receiving 5 mg", "value": 4, "unit": "days"}, {"measurement": "Any AE", "setting": "[10]", "value": "2 (33.3) n (%)"}, {"measurement": "Any AE leading to discontinuation", "setting": "[10]", "value": "1 (16.7) n (%)"}, {"measurement": "Any SAE", "setting": "[10]", "value": "0 (0.0) n (%)"}, {"measurement": "Any possibly related AE", "setting": "[10]", "value": "2 (33.3) n (%)"}, {"measurement": "Death", "setting": "[10]", "value": "0 (0.0) n (%)"}, {"measurement": "Maculopapular rash", "setting": "[10]", "value": "1 (16.7) n (%)"}]}
